Assay outcomes as filed in PubChem.
N-glyco inh: blocks N-linked glycosylation in D54 reporter cells; D54 ERlucT glycosylation luciferase reporter, 24 h; percent of 100 nM tunicamycin response; reporter increase, % at 12.5 µM; actives 0.23% (n = 360,000); AID 588692;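 active means mean luciferase reporter signal, scaled so untreated is 0 and the glycosylation-blocking control 100, at or above a set limit in every replicate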;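 further: luciferase carries N-glycosylation sites so blocking glycosylation raises the light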
ALR H2O2 inh: inhibitors of human sulfhydryl oxidase ALR; P55789; purified ALR, DTT oxidation, H2O2 HRP-luminol luminescence; inhibition, % (concentration not given with the values); actives 3.8% (n = 290,000); AID 485317;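 active means mean replicate inhibition above about 79%, with every replicate also reaching it, limit read from the data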
Target sequence (P55789 whole entry, looked up): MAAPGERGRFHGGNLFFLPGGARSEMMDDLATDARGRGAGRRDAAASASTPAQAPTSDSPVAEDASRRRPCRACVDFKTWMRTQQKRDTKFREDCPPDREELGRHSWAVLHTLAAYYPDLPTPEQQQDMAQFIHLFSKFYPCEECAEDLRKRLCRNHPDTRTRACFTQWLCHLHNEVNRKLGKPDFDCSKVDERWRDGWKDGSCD
T cell HTS: T cell immune modulation candidate; 2C CD8+ T cell-vesicle binding, flow cytometry; active compounds read low; response (vesicle binding), % at 7 µM; actives 0.068% (n = 330,000); AID 2052;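 active means response, share of CD8 T cells binding vesicles, and their 90th percentile fluorescence all below set limits, cut at about 80% in these data, passing the limit was not always enough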;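 further: values below 100% mean blocked vesicle binding to the CD8+ T cells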
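Assay system – 2C mouse CD8+ T cells · Also added – QL9-loaded Drosophila micro-vesicles · Timing – Cell–vesicle co-incubation 1.5 h at 37 °C, staining 20 min on ice · Signal – flow cytometry of vesicle-bound cells · Measure – percent CD8+ FL2 mean versus row control · Controls – Peptide-free naked vesicles (low) and QL9 vesicles with 0.7% DMSO vehicle (high)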
Numbers stand for hits. Only a selection was taken, and hits are over-represented in it overall.

What do the screens show for `COC(=O)c1cc(NCc2ccc3c(c2)OCO3)ccc1N1CCOCC1`?
N-glyco inh: inactive; ALR H2O2 inh: inactive; T cell HTS: inactive

Results for CSc1ncc(Cl)c(C(=O)Nc2cccc(C)c2)n1 ?
N-glyco inh: inactive; ALR H2O2 inh: inactive; T cell HTS: inactive

How did Cc1cccn2cc(-c3c[nH]c4ccccc34)nc12 do in these assays?
N-glyco inh: inactive; ALR H2O2 inh: 98; T cell HTS: inactive

What do the screens show for `CC1(C)CC(=O)C2=C(C1)Nc1cc3c(cc1C2c1ccc2c(c1)OCO2)OCO3` (configuration not stated)?
N-glyco inh: inactive; ALR H2O2 inh: inactive; T cell HTS: inactive

How did Cc1ccn2c(NC3CCCC3)c(-c3cccs3)nc2c1 do in these assays?
N-glyco inh: inactive; ALR H2O2 inh: inactive; T cell HTS: inactive

How did Cc1ccc(Sc2ncccc2[N+](=O)[O-])cc1 do in these assays?
N-glyco inh: inactive; ALR H2O2 inh: inactive; T cell HTS: inactive

Results for CC(OC(=O)C1CSC2(C)CCC(=O)N12)C(=O)Nc1ccc(F)cc1 (configuration not stated) ?
N-glyco inh: inactive; ALR H2O2 inh: inactive; T cell HTS: inactive

Results for CCOc1cc(/C=C2/NC(=O)N(CC(=O)OC)C2=O)ccc1O ?
N-glyco inh: inactive; ALR H2O2 inh: 96; T cell HTS: inactive

Results for CCn1c(-c2ccccc2)csc1=Nc1ccc(O)cc1 ?
N-glyco inh: inactive; ALR H2O2 inh: 99; T cell HTS: inactive

What do the screens show for `CCC1CCCCN1C(=O)CCS(=O)(=O)c1ccccc1` (configuration not stated)?
N-glyco inh: inactive; ALR H2O2 inh: inactive; T cell HTS: inactive

How did COc1ccc(C2Nc3ccccc3NC3=C2C(=O)CC(C)(C)C3)cc1 (configuration not stated) do in these assays?
N-glyco inh: inactive; ALR H2O2 inh: inactive; T cell HTS: inactive

Results for COc1cc(C#N)c(N=C(SCC#N)N2CCOCC2)cc1OC ?
N-glyco inh: inactive; ALR H2O2 inh: 98.2; T cell HTS: inactive

Results for O=C(COC(=O)C1CC(=O)N(Cc2ccccc2)C1)c1ccc(F)cc1 (configuration not stated) ?
N-glyco inh: inactive; ALR H2O2 inh: inactive; T cell HTS: inactive

What do the screens show for `CCc1ccc(NC(=O)CSc2nnc(CNC(=O)c3c(F)cccc3Cl)o2)cc1`?
N-glyco inh: inactive; ALR H2O2 inh: 98.6; T cell HTS: inactive

What do the screens show for `Cc1ccc(C2=NC(C)(C)N=C2SCC(=O)Nc2ccc(Cl)cc2)cc1`?
N-glyco inh: inactive; T cell HTS: inactive

How did COc1ccc(C(=O)NC2CCCCCCC2)cc1OC do in these assays?
N-glyco inh: inactive; ALR H2O2 inh: inactive; T cell HTS: inactive

Results for Cc1ccc(C)c(N2CCN(CCCNC(=O)CCC(=O)N3CCOc4ccc(Cl)cc43)CC2)c1 ?
ALR H2O2 inh: inactive; T cell HTS: inactive

What do the screens show for `CCN1/C(=C/c2sc(-c3ccccc3C)c[n+]2C)Sc2ccccc21`?
N-glyco inh: 36

What do the screens show for `O=C(NCc1cc([N+](=O)[O-])ccc1O)c1cccnc1Sc1ccccc1Cl`?
N-glyco inh: inactive; ALR H2O2 inh: inactive; T cell HTS: inactive

What do the screens show for `Cc1ccc(C2=NC3(CCCC3)N=C2SCC(=O)Nc2ccc3c(c2)OCCO3)cc1`?
N-glyco inh: inactive; ALR H2O2 inh: 98.9; T cell HTS: inactive

How did CCN(CC)c1ccc2c(C)c(CN3CCOCC3)c(=O)oc2c1 do in these assays?
N-glyco inh: inactive; ALR H2O2 inh: inactive; T cell HTS: inactive

Results for O=C1c2ccccc2C(Nc2ccc(F)c(Cl)c2)N1Cc1ccco1 (configuration not stated) ?
N-glyco inh: inactive; ALR H2O2 inh: inactive; T cell HTS: inactive

Results for CC(=O)NC(=C(Cl)Cl)S(=O)(=O)c1ccccc1 ?
N-glyco inh: inconclusive; ALR H2O2 inh: inactive; T cell HTS: inactive

How did CC(C)(C)N1CC(C(=O)Nc2ccc(C(N)=O)cc2)CC1=O (configuration not stated) do in these assays?
N-glyco inh: inactive

How did COc1cc(C(=O)NC2CCN(C)CC2)ccc1Nc1ncc2c(n1)N(CCc1ccccc1)CCC(=O)N2C do in these assays?
N-glyco inh: 62

What do the screens show for `O=C(NCCC1=CCCCC1)C(=O)NCC(c1ccco1)N1CCN(c2ccccc2)CC1` (configuration not stated)?
N-glyco inh: inactive; T cell HTS: inactive

What do the screens show for `CCOC(=O)c1cc2c(=O)n3ccccc3nc2n(Cc2ccco2)c1=NC(=O)c1ccccc1OCC`?
N-glyco inh: inactive; ALR H2O2 inh: 90; T cell HTS: inactive

Results for Cc1ccc(S(=O)(=O)N/N=C/c2ccc(C(=O)O)cc2)cc1 ?
N-glyco inh: inactive; ALR H2O2 inh: inactive; T cell HTS: inactive

What do the screens show for `CC(=O)c1c(C)[nH]c(C(=O)OCc2ccccc2F)c1C`?
N-glyco inh: inactive; ALR H2O2 inh: inactive; T cell HTS: inactive

Results for CCOc1cc2[nH]c(=S)n(CC3CCCO3)c(=O)c2cc1OCC (configuration not stated) ?
N-glyco inh: inactive; ALR H2O2 inh: 95.2; T cell HTS: inactive

How did CC(CCc1ccco1)NC(=O)c1cccc2c1C(=O)N(C1CCCCC1)C2 (configuration not stated) do in these assays?
N-glyco inh: inactive; ALR H2O2 inh: inactive; T cell HTS: inactive

What do the screens show for `CC1(C)Cc2c(c(=S)nc(-c3ccccc3)n2CCN2CCOCC2)CO1`?
N-glyco inh: inactive; ALR H2O2 inh: 97; T cell HTS: inactive

What do the screens show for `COc1ccc2oc(C(=O)OCC(=O)NCc3ccc(OC)c(OC)c3)c(C)c2c1`?
N-glyco inh: inactive

How did Cc1nn2cnnc2c(C)c1Cc1ccc(Cl)cc1 do in these assays?
N-glyco inh: inactive; ALR H2O2 inh: inactive; T cell HTS: inactive

What do the screens show for `CC(C)NC(=O)C1(S(=O)(=O)c2ccccc2)CC=CC1`?
N-glyco inh: inactive; T cell HTS: inactive

Results for O=C(CSc1nnc(CNC(=O)c2ccccc2)o1)Nc1ccc2c(c1)OCCO2 ?
N-glyco inh: inactive; ALR H2O2 inh: 98.4; T cell HTS: inactive

Results for CCC(C)n1c(SCC(=O)NC2CC2)nc2ccccc2c1=O (configuration not stated) ?
N-glyco inh: inactive

What do the screens show for `O=C(CSc1nnc(CNC(=O)c2ccc(F)cc2)o1)Nc1ccc2c(c1)OCCO2`?
N-glyco inh: inactive; ALR H2O2 inh: inactive; T cell HTS: inactive

What do the screens show for `COc1cc(/C=N/NC(=O)CCN2CCN(Cc3ccccc3)CC2)cc(OC)c1OC`?
N-glyco inh: inactive; T cell HTS: inactive

What do the screens show for `CN(C)S(=O)(=O)n1cc(/C=C(\NC(=O)c2ccccc2Cl)C(=O)NCCN2CCOCC2)c2ccccc21`?
N-glyco inh: inactive; ALR H2O2 inh: inactive; T cell HTS: inactive

What do the screens show for `CC(=O)c1ccc(NC(=S)Nc2ccc(N3CCOCC3)cc2)cc1`?
N-glyco inh: inactive; ALR H2O2 inh: inconclusive; T cell HTS: inactive

What do the screens show for `COc1cccc(N=Cc2c(O)n(-c3cccc(C)n3)c(=O)c3ccccc23)c1`?
N-glyco inh: inactive; ALR H2O2 inh: inactive; T cell HTS: inactive

What do the screens show for `COc1cc2cnc(-c3ccccc3)c(-c3ccc(C(F)(F)F)cc3)c2cc1OC`?
N-glyco inh: inactive; ALR H2O2 inh: inactive; T cell HTS: inactive
